Measured values published in ChEMBL document CHEMBL3351355, “Structure-affinity/activity relationships of 1,4-dioxa-spiro[4.5]decane based ligands at α1 and 5-HT1A receptors” (Eur J Med Chem, 2014).

What was measured:
[1] = biological target: T1, 5-hydroxytryptamine receptor 1A (Homo sapiens) (UniProt P08908); experiment: Agonist activity at human recombinant 5-HT1A receptor expressed in HeLa cells after 30 mins by [35S]GTPgammaS binding assay; format: functional, cell-based
T1 sequence (whole entry): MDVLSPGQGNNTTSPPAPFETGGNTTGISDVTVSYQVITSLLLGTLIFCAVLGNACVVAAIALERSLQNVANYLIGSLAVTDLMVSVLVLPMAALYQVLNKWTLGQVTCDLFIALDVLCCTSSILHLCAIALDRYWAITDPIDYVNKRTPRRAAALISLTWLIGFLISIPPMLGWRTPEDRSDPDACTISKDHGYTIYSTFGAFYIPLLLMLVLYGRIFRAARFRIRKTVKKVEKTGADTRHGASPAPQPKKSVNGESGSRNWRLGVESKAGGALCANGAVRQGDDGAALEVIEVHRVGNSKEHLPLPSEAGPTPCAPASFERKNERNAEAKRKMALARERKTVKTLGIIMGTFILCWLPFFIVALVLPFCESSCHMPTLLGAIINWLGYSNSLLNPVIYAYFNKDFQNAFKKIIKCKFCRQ
How it was run: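 HeLa membranes expressing human 5-HT1A (50–70 µg protein) in 20 mM HEPES, 3 mM MgSO4, 120 mM NaCl pH 7.4 with 30 µM GDP; test drug 0.01 nM–10 µM, 20 min at 30 °C, then 200 pM [35S]GTPγS for 30 min at 30 °C. Nonspecific with 10 µM GTPγS; filtration and scintillation counting. Emax as % of maximal 8-OH-DPAT stimulation; pD2 = −log EC50.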

[2] = biological target: T2, Alpha-1A adrenergic receptor (Rattus norvegicus) (UniProt P43140); experiment: Antagonist activity at alpha1A adrenoceptor in Wistar rat vas deferans assessed as noradrenaline-induced contractions after 30 mins
T2 sequence (whole entry): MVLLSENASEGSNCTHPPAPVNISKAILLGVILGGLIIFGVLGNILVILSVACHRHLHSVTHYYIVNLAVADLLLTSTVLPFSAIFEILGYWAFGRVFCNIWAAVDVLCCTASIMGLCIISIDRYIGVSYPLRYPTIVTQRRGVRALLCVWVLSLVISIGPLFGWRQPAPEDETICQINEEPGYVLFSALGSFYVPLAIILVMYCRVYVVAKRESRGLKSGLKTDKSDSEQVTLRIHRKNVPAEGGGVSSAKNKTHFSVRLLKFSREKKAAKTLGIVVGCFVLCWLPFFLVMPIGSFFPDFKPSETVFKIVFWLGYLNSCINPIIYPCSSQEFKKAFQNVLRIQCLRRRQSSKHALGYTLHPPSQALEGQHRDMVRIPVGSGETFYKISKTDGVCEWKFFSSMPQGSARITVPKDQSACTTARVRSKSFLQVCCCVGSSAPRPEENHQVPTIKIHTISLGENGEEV

Rattus norvegicus = organism: Rattus norvegicus; experiment: Selectivity ratio of Kb for alpha1B adrenoceptor in Wistar rat spleen to Kb for alpha1A adrenoceptor in Wistar rat vas deferans; format: tissue-based
[3] = biological target: T3, Alpha-1D adrenergic receptor (Rattus norvegicus) (UniProt P23944); experiment: Antagonist activity at alpha1D adrenoceptor in Wistar rat thoracic aorta assessed as noradrenaline-induced contractions after 30 mins
T3 sequence (whole entry): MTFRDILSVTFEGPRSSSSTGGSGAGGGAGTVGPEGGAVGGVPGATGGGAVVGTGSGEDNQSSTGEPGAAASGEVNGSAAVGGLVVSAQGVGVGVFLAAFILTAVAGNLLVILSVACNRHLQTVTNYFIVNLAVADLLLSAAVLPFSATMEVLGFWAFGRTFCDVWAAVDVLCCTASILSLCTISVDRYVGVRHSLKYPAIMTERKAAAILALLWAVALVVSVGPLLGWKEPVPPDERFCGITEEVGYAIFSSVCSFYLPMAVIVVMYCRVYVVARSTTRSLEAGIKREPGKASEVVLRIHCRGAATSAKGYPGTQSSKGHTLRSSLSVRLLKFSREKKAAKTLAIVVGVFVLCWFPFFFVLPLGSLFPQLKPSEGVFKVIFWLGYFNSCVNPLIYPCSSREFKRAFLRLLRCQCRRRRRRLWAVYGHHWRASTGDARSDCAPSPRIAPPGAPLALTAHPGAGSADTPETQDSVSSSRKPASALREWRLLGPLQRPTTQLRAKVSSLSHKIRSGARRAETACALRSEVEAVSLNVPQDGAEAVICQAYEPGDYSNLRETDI

[4] = biological target: T1, 5-hydroxytryptamine receptor 1A (Homo sapiens); experiment: Agonist activity at human recombinant 5-HT1A receptor expressed in HeLa cells after 30 mins by [35S]GTPgammaS binding assay relative to control; format: functional, cell-based
How it was run: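 HeLa membranes (50–70 µg protein) in 20 mM HEPES, 3 mM MgSO4, 120 mM NaCl, pH 7.4, preincubated 20 min at 30 °C with 30 µM GDP and drug (0.01 nM–10 µM), then 200 pM [35S]GTPγS added for 30 min at 30 °C. Nonspecific binding with 10 µM GTPγS. Filtration and scintillation counting. Data expressed as % increase over basal, 8-OH-DPAT maximum = 100%. Emax and pD2 derived.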

[5] = biological target: T4, Alpha-1B adrenergic receptor (Homo sapiens, UniProt P35368); experiment: Displacement of [3H]prazosin from human recombinant alpha1B adrenoceptor expressed in CHO cells after 30 mins by liquid scintillation counting; format: cell-based
T4 sequence (P35368 whole entry): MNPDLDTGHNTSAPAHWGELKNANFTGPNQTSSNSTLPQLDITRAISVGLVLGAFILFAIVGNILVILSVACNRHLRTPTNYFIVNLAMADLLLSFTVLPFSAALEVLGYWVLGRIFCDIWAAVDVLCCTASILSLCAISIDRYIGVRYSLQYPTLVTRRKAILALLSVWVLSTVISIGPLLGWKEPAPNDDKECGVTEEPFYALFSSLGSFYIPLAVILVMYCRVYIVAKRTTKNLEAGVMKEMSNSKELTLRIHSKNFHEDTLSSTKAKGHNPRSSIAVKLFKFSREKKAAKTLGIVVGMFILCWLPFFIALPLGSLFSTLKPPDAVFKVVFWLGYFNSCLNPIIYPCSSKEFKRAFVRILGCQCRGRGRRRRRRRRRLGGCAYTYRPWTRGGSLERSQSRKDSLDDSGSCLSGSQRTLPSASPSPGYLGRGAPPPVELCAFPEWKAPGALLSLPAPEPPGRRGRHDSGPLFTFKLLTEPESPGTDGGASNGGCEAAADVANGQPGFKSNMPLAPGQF
How it was run: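 CHO cells were stably transfected by electroporation with each human α1 subtype. Membranes (70 µg protein) were incubated in 50 mM Tris pH 7.4 with 0.1–0.4 nM [3H]prazosin and competitor (1 pM–1 µM) for 30 min at 25 °C. Nonspecific binding with 10 µM tamsulosin. Filtration and scintillation counting. pKi from 2–3 experiments in duplicate.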

Compound: COc1ccccc1N1CCN(CC2COC3(CCN(c4ccccn4)CC3)O2)CC1 (stereo not drawn)
- pD2 [1]: 6.49
- pKb [2]: 7.63
- Ratio (Rattus norvegicus): 1.7
- pKb [3]: 6.87
- Emax [4]: 41%
- Ki [5]: 1000 nM

Compound: COc1ccccc1N1CCN(CC2COC3(CCN(C(=O)Nc4ccccc4)CC3)O2)CC1 (stereo not drawn)
- pD2 [1]: 7.22
- pKb [2]: 7.22
- Ratio (Rattus norvegicus): 9.12
- pKb [3]: 7.26
- Emax [4]: 28%
- Ki [5]: 81.3 nM

Compound: COc1ccccc1N1CCN(CC2COC3(CCN(c4ccccc4)CC3)O2)CC1 (stereo not drawn)
- pD2 [1]: 7.14
- pKb [2]: 7.78
- Ratio (Rattus norvegicus): 0.6
- pKb [3]: 7.43
- Emax [4]: 42%
- Ki [5]: 155 nM

Compound: COc1ccccc1N1CCN(CC2COC3(CCN(C(=O)C4CCCN4)CC3)O2)CC1 (stereo not drawn)
- pKb [2]: 7.43
- Ratio (Rattus norvegicus): 2.69
- pKb [3]: 6.71
- Ki [5]: 158 nM

Compound: COc1ccccc1N1CCN(CC2COC3(CCN(S(=O)(=O)c4ccc(Cl)cc4)CC3)O2)CC1 (stereo not drawn)
- pKb [2]: 7.24
- Ratio (Rattus norvegicus): 1.32
- pKb [3]: 7.37
- Ki [5]: 69.2 nM

Compound: COc1ccccc1N1CCN(CC2COC3(CCNCC3)O2)CC1 (stereo not drawn)
- pKb [2]: 7.74
- Ratio (Rattus norvegicus): 1.09
- pKb [3]: 6.89
- Ki [5]: 42.7 nM

Compound: COc1ccccc1N1CCN(CC2COC3(CCN(C(C)=O)CC3)O2)CC1 (stereo not drawn)
- pKb [2]: 7.17
- Ratio (Rattus norvegicus): 3.55
- pKb [3]: 6.48
- Ki [5]: 1000 nM

Compound: CCCCNC(=O)N1CCC2(CC1)OCC(CN1CCN(c3ccccc3OC)CC1)O2 (stereo not drawn)
- pD2 [1]: 6.53
- pKb [2]: 7.38
- Ratio (Rattus norvegicus): 1.04
- pKb [3]: 7.29
- Emax [4]: 30%
- Ki [5]: 240 nM

Compound: COc1ccccc1N1CCN(CC2COC3(CCN(C(=O)NC(C)(C)C)CC3)O2)CC1 (stereo not drawn)
- pKb [2]: 7.63
- Ratio (Rattus norvegicus): 0.61
- pKb [3]: 6.53
- Ki [5]: 129 nM

Compound: COc1ccccc1N1CCN(CC2COC3(CCSCC3)O2)CC1 (stereo not drawn)
- pD2 [1]: 7.48
- pKb [2]: 7.6
- Ratio (Rattus norvegicus): 1.07
- pKb [3]: 6.84
- Emax [4]: 36%
- Ki [5]: 141 nM

Compound: COc1ccccc1N1CCN(CC2COC3(CCOCC3)O2)CC1 (stereo not drawn)
- pD2 [1]: 6.82
- pKb [2]: 7.55
- Ratio (Rattus norvegicus): 0.41
- pKb [3]: 7.33
- Emax [4]: 31%
- Ki [5]: 324 nM

Compound: COc1ccccc1N1CCN(CC2COC3(CCN(S(=O)(=O)c4cccs4)CC3)O2)CC1 (stereo not drawn)
- pKb [2]: 7.46
- Ratio (Rattus norvegicus): 3.89
- pKb [3]: 7.27
- Ki [5]: 85.1 nM

Compound: COc1ccccc1N1CCN(CC2COC3(CCN(C(=O)c4ccc(C(F)(F)F)cc4)CC3)O2)CC1 (stereo not drawn)
- pKb [2]: 7.79
- Ratio (Rattus norvegicus): 3.47
- pKb [3]: 7.29
- Ki [5]: 63.1 nM

Compound: COc1ccccc1N1CCN(CC2COC3(CCS(=O)(=O)CC3)O2)CC1 (stereo not drawn)
- pKb [2]: 7.34
- Ratio (Rattus norvegicus): 2.09
- pKb [3]: 7.2
- Ki [5]: 288 nM

Compound: COc1ccccc1N1CCN(CC2COC3(CCN(C(=O)c4ccco4)CC3)O2)CC1 (stereo not drawn)
- pD2 [1]: 7.12
- pKb [2]: 7.43
- Ratio (Rattus norvegicus): 1.82
- pKb [3]: 7.38
- Emax [4]: 33%
- Ki [5]: 158 nM

Compound: COc1ccccc1N1CCN(CC2COC3(CCN(S(=O)(=O)c4ccc(OC(F)(F)F)cc4)CC3)O2)CC1 (stereo not drawn)
- pKb [2]: 6.98
- Ratio (Rattus norvegicus): 5.75
- pKb [3]: 7.37
- Ki [5]: 148 nM

Compound: COc1ccccc1N1CCN(CC2COC3(CCN(Cc4ccccc4)CC3)O2)CC1 (stereo not drawn)
- pD2 [1]: 7.21
- pKb [2]: 7.72
- Ratio (Rattus norvegicus): 0.29
- pKb [3]: 8.6
- Emax [4]: 45%
- Ki [5]: 16.6 nM

Compound: COc1ccccc1N1CCN(CC2COC3(CCN(C(=O)C(F)(F)F)CC3)O2)CC1 (stereo not drawn)
- pKb [2]: 6.97
- Ratio (Rattus norvegicus): 10.7
- pKb [3]: 7.5
- Ki [5]: 1000 nM

Compound: COc1ccccc1N1CCN(CC2COC3(CCN(C(=O)c4ccccc4)CC3)O2)CC1 (stereo not drawn)
- pKb [2]: 7.71
- Ratio (Rattus norvegicus): 3.02
- pKb [3]: 7.45
- Ki [5]: 67.6 nM

Compound: COc1ccccc1N1CCN(CC2COC3(CCN(S(=O)(=O)c4ccc([N+](=O)[O-])cc4)CC3)O2)CC1 (stereo not drawn)
- pD2 [1]: 7.65
- pKb [2]: 7.74
- Ratio (Rattus norvegicus): 1.02
- pKb [3]: 8.02
- Emax [4]: 37%
- Ki [5]: 110 nM

Compound: COc1ccccc1N1CCN(CC2COC3(CCN(S(=O)(=O)c4ccccc4)CC3)O2)CC1 (stereo not drawn)
- pKb [2]: 7.48
- Ratio (Rattus norvegicus): 2.88
- pKb [3]: 7.05
- Ki [5]: 85.1 nM

Compound: COc1ccccc1N1CCN(CC2COC3(CCN(C(=O)C4CCCCC4)CC3)O2)CC1 (stereo not drawn)
- pD2 [1]: 7.29
- pKb [2]: 6.95
- Ratio (Rattus norvegicus): 2.4
- pKb [3]: 7.02
- Emax [4]: 33%
- Ki [5]: 110 nM

Compound: COc1ccccc1N1CCN(CC2COC3(CCCCC3)O2)CC1 (stereo not drawn)
- pD2 [1]: 8.61
- pKb [2]: 6.78
- Ratio (Rattus norvegicus): 0.87
- pKb [3]: 7.88
- Emax [4]: 48%
- Ki [5]: 126 nM

Compound: COc1ccccc1N1CCN(CC2COC3(CCN(S(C)(=O)=O)CC3)O2)CC1 (stereo not drawn)
- pKb [2]: 7.41
- Ratio (Rattus norvegicus): 1.12
- pKb [3]: 7.18
- Ki [5]: 363 nM

Compound: COc1ccccc1N1CCN(CC2COC3(CCN(S(=O)(=O)c4cccc([N+](=O)[O-])c4)CC3)O2)CC1 (stereo not drawn)
- pKb [2]: 7.97
- Ratio (Rattus norvegicus): 1.48
- pKb [3]: 7.98
- Ki [5]: 69.2 nM

Compound: COc1ccccc1N1CCN(CC2COC3(CCN(S(=O)(=O)c4ccc(C)cc4)CC3)O2)CC1 (stereo not drawn)
- pD2 [1]: 7.33
- pKb [2]: 7.4
- Ratio (Rattus norvegicus): 3.23
- pKb [3]: 6.96
- Emax [4]: 28%
- Ki [5]: 8.32 nM
